UBC13 inh: UBC13 polyubiquitin chain formation inhibitors, primary screen, biochemical, TR-FRET, uHTS. Ubiquitin-conjugating enzyme E2 N (Homo sapiens), P61088. inhibition, % at 20 µM. 330,000 compounds, 0.47% hits; in the data active means inhibition above about 45%, passing the limit was not always enough
Target sequence (P61088 whole entry, looked up): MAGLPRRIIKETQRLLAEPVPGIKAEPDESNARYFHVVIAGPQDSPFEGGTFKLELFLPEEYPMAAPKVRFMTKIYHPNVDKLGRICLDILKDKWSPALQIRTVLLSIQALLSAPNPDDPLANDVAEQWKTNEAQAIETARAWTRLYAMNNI
Apaf1 inhib: inhibitors of human Apaf-1 apoptosome, primary screen, biochemical, DEVD-Rh110 fluorescence, uHTS. reconstituted apoptosome caspase-3 activity. inhibition, % at 20 µM. 330,000 compounds, 0.71% hits. AID 489030, 2010; active means inhibition of at least 40% at 20 µM;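 further: plate controls were DMSO wells for no effect and DEVD-CHO caspase inhibitor wells for full effect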
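Medium: Hepes buffer, pH 7.5 / System: biochemical Apaf-1 apoptosome reconstitution / Measured by: Rh110 fluorescence, excitation 480 nm, emission 540 nm / Times: compound with Apaf-1, dATP, procaspase-3 30 min, then 50 min reaction, room temperature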
UPR CHOP act: activators of apoptotic CHOP UPR arm, primary screen, cell-based, CHO-CHOP luciferase reporter, luminescence, uHTS | activation, % at 10 µM | UPR activation; percent of tunicamycin response over DMSO baseline | 330,000 compounds, 0.34% hits;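 active means at 10 µM dose, activation of 40% or more, normalized to positive control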;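 further: 100% = tunicamycin at 10 µg/mL and 0% = DMSO alone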
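Test system: CHO-CHOP cells, stable luciferase reporter of PERK-eIF2a-CHOP signalling | Quantity: 500 CHO-CHOP cells per well | Buffer or medium: F12 plus 10% serum | Compound dosing: 10 µM single point, 0.5% DMSO | Schedule: 6 h compound treatment, 37 °C | Signal: Luciferase luminescence | Control set: Tunicamycin high control, DMSO low control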
XBP1 UPR activ: activators of adaptive XBP1 UPR arm, primary screen, cell-based, CHO-XBP1 luciferase reporter, luminescence, uHTS. IRE1-XBP1 UPR activation; percent of tunicamycin response, DMSO as zero. activation, % at 20 µM. 330,000 compounds, 0.33% hits;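 active means versus positive control, 20 µM dose yields 30% or more activation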;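 further: 100% = tunicamycin at 10 µg/mL and 0% = DMSO only wells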
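Material: CHO cell line with stable XBP1 luciferase reporter; schedule: 16-18 h cell attachment at 37 °C, then 6 h compound exposure; signal: glow luminescence from Steady-Glo reagent; medium: serum-containing F12 medium, 10% FBS; benchmarks: tunicamycin 10 µg/mL and vehicle-only wells; read-out: percent activation relative to tunicamycin reference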
Mdm2 MdmX PPI: inhibitors of human Mdm2-MdmX association, primary screen, cell-based, luminescence, split luciferase, SaOS-2, uHTS. 330,000 compounds, 3% hits. inhibition, % at 8 µM. SaOS-2 split-luciferase Mdm2/MdmX complementation;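 active means inhibition of at least 50% at 8 µM in the primary screen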
Mdm2-MdmX conf: Mdm2-MdmX complex disruptors, retested hits, confirmation, luminescence, single concentration | shares compounds with Mdm2 MdmX PPI | Mdm2-MdmX binding, luminescent assay | inhibition, % at 8 µM | 10,000 compounds, 55% hits | AID 489028, 2010; in the data active means inhibition above about 40%
FLuc counter: full-length luciferase signal inhibition, confirmation, counter-screen for Mdm2/MdmX interaction inhibitor project, cell-based, single concentration, SaOS-2 | 6,200 compounds, 77% hits | shares compounds with Mdm2 MdmX PPI | inhibition, % at 8 µM | SaOS-2 full-length luciferase counterscreen, luminescence;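 active means mean inhibition at 8 µM reaching about 37%, which flags the compound as non-specific, limit read from the data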;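 further: p53-null SaOS-2 cells with luciferase driven by a doxycycline-inducible promoter; compound on cells about two nights before reading with doxycycline added after day one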
Active calls of the source: *; . = no result shown. This is a sample that favours compounds with a hit; in the whole collection about 4.1% have one here.

SMILES	UBC13 inh	Apaf1 inhib	UPR CHOP act	XBP1 UPR activ	Mdm2 MdmX PPI	Mdm2-MdmX conf	FLuc counter
CCCCNc1c(-c2ccc(OC)c(SC3CCCCC3)c2)nc2ccc(C)cn12	24.7	34.1	-8.8	-9.7	97.5*	45.6*	28.6
CCOC(=O)c1ccc(NC(=S)NC(=O)COc2ccccc2)cc1	-0.4	9.2	0.8	-2.6	-26.3	.	.
COc1ccc(NS(=O)(=O)c2cccc(C(=O)NNC(=O)c3cc(S(N)(=O)=O)ccc3OC)c2)cc1	-2.2	13.8	-1.5	-4.8	4.7	.	.
COc1cc([N+](=O)[O-])cc(/C=N/NC(=O)C(C)Nc2ccccc2C)c1O (stereo unspecified)	-57.5	6.9	0.6	-0.6	51.5*	25.6	67.0*
Clc1ccc(C2=NCCN2)cc1	-17.5	10.6	0.2	-0.3	1.8	.	.
COc1ccccc1CN(C)C(=O)c1cc(-c2cc(OC)c(OC)c(OC)c2)nc2ccccc12	19.2	32.8	7.0	7.3	78.0*	77.2*	50.3*
C[C@H](CO)N1C[C@H](C)[C@@H](CN(C)S(=O)(=O)c2cccs2)Oc2ccc(NC(=O)Nc3ccccc3)cc2C1=O	9.4	6.0	1.3	-2.6	16.0	.	.
COC(=O)CSC1=C(C#N)C(c2ccc(F)cc2)CC(=O)N1 (stereo unspecified)	0.9	11.1	-1.0	-1.3	-2.8	.	.
CN(Cc1ccccc1)C1=CC(=[N+]2CCCCC2)CC(C)(C)C1	-25.3	-10.0	-1.4	0.1	72.1*	66.7*	39.3*
CC1CCN(C(=O)c2ccc(NC3=C(Cl)C(=O)N(Cc4ccccc4)C3=O)cc2)CC1	-6.2	22.2	9.1	-5.5	57.8*	38.0	.
CC1CCC(C(C)C)C(OCC(O)CNC(C)(C)C)C1 (stereo unspecified)	3.5	-2.7	-0.5	2.4	22.9	.	.
COc1cc(C(=O)NCC2(N(C)C)CCCCC2)ccc1OCc1ccccc1	2.3	6.2	0.2	1.9	9.9	.	.
Cc1cc(C)c2nc(SCC(=O)N3CC(=O)Nc4ccccc43)c(C#N)cc2c1	8.2	16.8	6.1	10.8	69.0*	70.9*	111.8*
COC(=O)c1cc2ccsc2n1Cc1nc(-c2ccc(OC)cc2)oc1C	3.8	-4.2	0.9	-5.0	60.4*	5.7	.
Cc1ccc(NC(=O)C(=Cc2ccc(C(=O)O)cc2)C(=O)Nc2ccc(C)cc2C)c(C)c1	1.2	-0.2	39.9	-1.9	100.4*	99.0*	51.8*
CCC(=O)NC(c1ccc(C)cc1)c1cc(Cl)c2cccnc2c1O (stereo unspecified)	-35.4	14.1	3.0	1.9	78.7*	55.2*	23.8
Cc1ccc(C(=O)C(c2ccccc2)N2Cc3ccccc3C2=N)cc1 (stereo unspecified)	9.8	22.2	1.0	9.0	78.6*	18.5	.
C[C@H](NC(=O)C1CC(=O)N(c2ccc3c(c2)OCCO3)C1)C(=O)N1CCCCC1 (stereo partly specified)	4.3	5.2	1.8	0.2	3.1	.	.
O=C(O)COc1ccccc1C(Nc1ccccn1)c1cc(Cl)c2cccnc2c1O (stereo unspecified)	-12.4	16.2	0.7	-3.9	6.1	.	.
COc1ccc2c(c1)CN(C)S(=O)(=O)c1ccccc1-2	.	7.1	2.6	1.1	19.6	.	.
CCN(Cc1ccccc1)S(=O)(=O)c1ccc(C(=O)N(CCCN(C)C)c2nc3c(C)c(C)ccc3s2)cc1	15.1	33.5	5.0	29.9	96.5*	45.5*	48.9*
COc1cccc(NC(=S)NCCC(c2ccccc2)c2ccccc2)c1	-0.1	9.3	-2.5	-3.3	27.8	.	.
CCN(CC)c1ccc(/C=N/NC(=O)c2cccc(S(=O)(=O)N3CCOCC3)c2)c(O)c1	19.0	-24.6	-3.1	-0.3	75.4*	84.0*	52.9*
CCN(CC)CCSc1nnc2c3ccccc3n(CCc3ccccc3)c2n1	5.9	9.9	1.3	1.4	-1.7	.	.
Cc1ccc(C)c2[nH]c(=O)c(CN(CCN3CCCC3)C(=O)Nc3cccc(Cl)c3)cc12	23.4	17.5	-0.6	-3.4	55.4*	36.0	38.1*
